# Most compounds without a hit are left out; they make up all but 2.6% or so of the library.
# procasp7 counter: counter-screen: procaspase-7 (human) activation; P55210; recombinant procaspase-7, Ac-DEVD-pNA absorbance 405 nm; D23A/D198A/D206A triple mutant, cannot self-cleave; scale: DMSO 0, 5 µM enzyme 100; activation, % at 8.5 µM; hit rate 0.093% among 330,000; AID 463210;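 active means percent activation above the screen-wide mean plus 3 SD, cut at about 25% in these data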
# Target sequence (P55210 whole entry D23A/D198A/D206A): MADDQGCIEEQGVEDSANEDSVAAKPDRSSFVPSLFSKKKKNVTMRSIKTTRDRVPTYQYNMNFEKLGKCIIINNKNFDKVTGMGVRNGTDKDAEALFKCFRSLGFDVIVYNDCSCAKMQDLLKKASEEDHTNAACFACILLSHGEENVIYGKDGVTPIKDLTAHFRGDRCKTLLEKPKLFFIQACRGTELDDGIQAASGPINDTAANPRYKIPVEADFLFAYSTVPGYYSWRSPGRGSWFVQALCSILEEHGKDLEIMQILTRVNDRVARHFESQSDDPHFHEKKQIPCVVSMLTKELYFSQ
#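 buffer or medium = Zinc-free HEPES/NaCl buffer, pH 7.4 | material = Procaspase-7 triple mutant (PC-7 D3A) | input = 2 µM procaspase-7 mutant as dispensed | signal = Epi-absorbance of released pNA at 405 nm, two timepoints | timing = 1 h preincubation, 2 h reaction | replicates = singlicate compound testing | evaluation = % activation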
# PolyA inhibitor: blocks polyadenylation in yeast reporter cells; S. cerevisiae SKY197-pL101 polyadenylation reporter, beta-gal luminescence; efflux-impaired pdr1/pdr3 knockout yeast; score 100 = 6 SD above DMSO; activity score, % at 12 µM; hit rate 0.02% among 300,000;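 active means lowest replicate activity score at least 50, where 100 means six control SD above control mean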;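 further: yeast exposed to compound for 9 h at 30 °C; higher score means more reporter readthrough which indicates perturbed polyadenylation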
# proCasp3 act: procaspase-3 (human) activation; P42574; recombinant procaspase-3 D3A, Ac-DEVD-pNA absorbance 405 nm; activation, % at 8.5 µM; hit rate 0.11% among 330,000;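 active means activation above the mean of all tested compounds plus 3 SD, cut at about 21% in these data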;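 further: 0% = DMSO alone and 100% = DMSO wells spiked with extra 5 µM PC-3 D3A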
# Target sequence (P42574 whole entry D9A/D28A/D175A): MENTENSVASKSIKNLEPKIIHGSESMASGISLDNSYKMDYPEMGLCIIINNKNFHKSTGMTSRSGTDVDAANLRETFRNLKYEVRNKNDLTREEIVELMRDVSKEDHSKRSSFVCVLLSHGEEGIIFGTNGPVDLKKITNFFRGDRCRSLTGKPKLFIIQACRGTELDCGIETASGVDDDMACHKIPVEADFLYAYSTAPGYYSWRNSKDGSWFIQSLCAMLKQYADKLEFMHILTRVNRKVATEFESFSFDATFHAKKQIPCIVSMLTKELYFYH
#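 Assay system: Autoprocessing-dead procaspase-3 D3A mutant enzyme; also added: Ac-DEVD-pNA; doses: one concentration, 8.5 µM nominal, 0.8% DMSO; times: 1 h compound preincubation, 2 h substrate hydrolysis at 25 °C; technique: 405 nm absorbance of p-nitroaniline, reads at 0 and 120 min; measure: % activation between DMSO and enzyme-spiked controls; repeats: single replicate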
# AHR activator: activates the human aryl hydrocarbon receptor; P35869; AHR-responsive luciferase reporter cells, luminescence; activation, % at 5 µM; hit rate 2.5% among 320,000; in the data active means activation above about 47%;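 further: 0% = vehicle wells and 100% = reference agonist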
# * = called active by the depositor; · = not tested or not shown.
SMILES,procasp7 counter,PolyA inhibitor,proCasp3 act,AHR activator
CC(=O)c1ccc([N+](=O)[O-])c(CS(=O)(=O)c2ccc(Cl)cc2)c1,-11.3,-9.2,-2.0,1.6
O=C(Cn1nnc(-c2ccccc2Cl)n1)NCc1ccc2c(c1)OCO2,3.5,-3.4,2.8,64.0*
CN1CC(=O)N/C1=N\C(=O)Nc1ccc(O)cc1,-21.1,-19.7,2.3,1.3
COc1cc(SC)ccc1C(=O)NCCCn1ccnc1,9.3,-8.1,2.9,58.8*
CCC(=O)Nc1nc2c(OC)ccc(C)c2s1,9.6,0.5,1.1,33.8
COC(=O)C1=CN(Cc2ccccc2)C=C(C(=O)OC)C1c1ccc(O)c(OC)c1,-1.7,-1.3,-4.5,4.3
COc1cc2c(cc1NC(=O)C(C)N1CCN(S(=O)(=O)c3ccc(C)c(C)c3)CC1)oc1ccccc12 (stereo not given),-2.0,18.5,-3.3,59.1*
COC(=O)CSc1nc2ncc(Cl)cc2[nH]1,-6.1,8.1,-6.2,2.2
O=C(Nc1ccccc1)N(O)c1ccc(Cl)cc1,-1.5,2.6,-3.3,59.7*
Cc1c(N=C2Nc3cccc4cccc2c34)c(=O)n(-c2ccccc2)n1C,7.1,-8.3,-2.0,90.5*
C/C(=N/NC(=O)c1cc(-c2ccccc2)nc2c(Cl)cccc12)c1cccnc1,·,-16.7,·,·
COC(=O)C1=CC(C(=O)c2cccs2)=NN(c2ccc(OC)cc2)C1C(=O)OC (stereo not given),1.2,-19.3,-9.3,1.1
CCOC(=O)c1[nH]c(=O)[nH]c1CSc1nc(C)cc(C)n1,-3.1,5.0,-2.6,48.4*
COc1ccc(CCNc2nc3ccccc3n3nnnc23)cc1OC,-5.1,-7.2,1.7,53.6*
Cc1oc(-c2cccs2)nc1CN1CCC(c2ccccc2)CC1,1.6,-8.8,-6.5,0.8
Clc1ccc(/C=N\Nc2ccccc2)cc1,-4.0,-15.3,0.1,14.4
COc1cccc(C(=O)NCC2CCCN(C(=O)c3ccc(C=O)cc3)C2)c1OC (stereo not given),4.7,5.4,-3.3,0.3
CCc1noc(C)c1C(=O)Nc1nc2c(C)cc(C)cc2s1,7.0,-2.4,10.9,-9.2
Cc1ccc(C)c(SCC(=O)Nc2ccc(C)c(S(=O)(=O)N3CCOCC3)c2)c1,-3.5,·,0.6,0.0
COc1cc2cc(CCCOC(=O)c3ccc(F)cc3)oc(=O)c2cc1OC,4.5,·,1.5,-0.8
COc1ccc([C@H]2CC(=O)C=C(c3ccc(Cl)c(C(F)(F)F)c3)C2)cc1,-2.2,·,-1.4,-0.3
Cc1ccc(-c2[nH]ncc2C(=O)c2cccc(F)c2)c(O)c1,-5.1,-4.3,-5.4,9.2
CN(Cc1c(F)cccc1Cl)C(=O)CCc1c[nH]c2ccccc12,-5.0,-8.1,-4.6,2.0
Nc1n[nH]c(-c2ccc(Br)cc2)c1Cl,5.8,-5.9,4.9,61.7*
c1ccc(-c2nc3c4ccccc4ccn3c2CN2CCOCC2)cc1,9.2,1.2,12.6,46.4
SMILES,procasp7 counter,PolyA inhibitor,proCasp3 act,AHR activator
Cc1ccc(S(=O)(=O)NC(=O)COc2cc(C)ccc2C(C)C)cc1,-6.6,3.9,-2.3,1.8
O=C(Nc1ccc(F)cc1)c1cc(-c2ccccn2)nc2c(Cl)cccc12,1.8,7.6,-0.1,20.8
O=C(/C=C/c1cccs1)c1ccc(Br)cc1,7.1,-5.4,5.4,-5.5
C=CCSc1nnc2c(n1)[nH]c1c(C)cccc12,-11.4,-27.8,-12.1,64.5*
CC(/C=N/Nc1nnc2c(n1)[nH]c1ccccc12)=C\c1ccco1,0.2,11.6,1.0,72.9*
Cc1ccccc1NC(=O)Nc1ccccn1,0.2,-6.6,4.5,26.3
Nc1c(C(=O)Nc2nccs2)sc2nc(-c3cccs3)cc(C(F)(F)F)c12,6.9,-15.9,-13.0,65.2*
Cc1ccc(-c2cc(C(=O)Nc3ccncc3)c3ccccc3n2)cc1,4.0,17.9,0.8,12.3
CCCc1nnc(NC(=O)OCC)s1,7.5,19.0,1.3,74.0*
Cc1ccc(-c2cc(C(=O)Nc3nccs3)c3ccccc3n2)c(C)c1,-2.4,-7.7,-8.8,45.7
COc1cc2c(cc1NC(=O)C(C)Sc1cccc[n+]1[O-])oc1ccccc12 (stereo not given),-6.1,-4.5,-2.8,99.1*
COc1ccc(OC)c2sc(NC(=O)c3ccc(S(=O)(=O)N(C)C)cc3)nc12,-2.9,-5.5,5.3,69.0*
Cc1ccc(/C=N/N2C(=O)c3ccccc3NC2c2ccc(C)cc2)cc1 (stereo not given),11.4,-15.8,-4.5,50.5*
O=C(Nc1cc(F)cc(F)c1)c1ccc(NCCc2ccccc2)c([N+](=O)[O-])c1,-6.6,0.9,5.1,56.9*
Cc1cc(C)cc(N=C2NC(=O)/C(=C/c3cccs3)S2)c1,-9.4,-24.0,1.8,55.6*
O=C(NC1=NCCS1)c1ccccc1F,4.7,-8.4,-7.1,0.0
CCOc1cc2c3c(c1)C1(C(=O)N3C(C)(C)CC2C)C(C#N)=C(N)N2C(=C1C#N)Nc1ccccc12 (stereo not given),3.1,13.4,-6.5,58.0*
CCC(C)c1ccccc1NC(=O)c1cc2cccc([N+](=O)[O-])c2[nH]1 (stereo not given),0.4,21.2,2.6,55.1*
O=C1NC(=Nc2ccccc2)S/C1=C\c1cccs1,1.8,-1.2,-6.5,72.0*
COc1ccccc1-c1cc(-c2ccc(O)cc2)nc(N)c1C#N,12.6,3.4,7.8,62.1*
O=C(N=C1N=C2C=CC(Br)=CN2Cc2ccccc21)c1ccc([N+](=O)[O-])cc1[N+](=O)[O-],-6.5,-27.9,4.8,94.2*
O=C(Nc1ccccn1)Nc1ccccc1[N+](=O)[O-],-4.7,-3.8,-6.5,49.0*
CCC1(CC)NC(=O)N(CC(=O)OCC(=O)Nc2ccc(OC(F)(F)F)cc2)C1=O,2.6,·,1.2,0.2
COc1ccc(C)cc1NC(=O)C(OC(=O)Cn1cnc2c1c(=O)n(C)c(=O)n2C)c1ccccc1 (stereo not given),-0.3,-6.9,0.5,52.6*
CN(C)C(=O)CCc1ccc2c3c([nH]c2c1)[C@]1(C)[C@@H](C(=O)N2CCCCC2)C[C@H](CC(=O)NCCCn2ccnc2)C(=O)N1CC3,5.0,·,7.0,·
SMILES,procasp7 counter,PolyA inhibitor,proCasp3 act,AHR activator
CC(NC(=O)C12CC3CC(CC(O)(C3)C1)C2)c1ccc(Cl)cc1Cl (stereo not given),1.7,-3.4,4.9,0.5
CSc1ccccc1C(=O)Nc1nc2ccccc2[nH]1,-4.2,-9.9,-9.8,68.2*
C/C(=N\NC(N)=O)c1ccc(-n2ccnc2)cc1,5.8,11.7,-8.1,35.1
O=C(NN=C1c2ccccc2-c2ccccc21)c1cccc(Br)c1,-5.0,-3.4,-5.3,56.1*
C=CCn1cccc(C(=O)Nc2ccc(SC)cc2)c1=O,-3.9,13.1,-2.8,64.7*
Cc1nn(-c2ccccc2)c2nc(-c3ccncc3)cc(C(=O)NCc3ccco3)c12,-0.7,19.2,0.5,65.4*
CSc1nsc(SCC(=O)Nc2ccc(Br)cn2)n1,-8.0,2.6,-4.8,47.8*
O=c1c2oc3ccccc3c2[nH]c(=S)n1-c1ccccc1,-2.8,-16.1,-2.5,65.5*
Cc1ccc(S(=O)(=O)N2CCCCC2)cc1NC(=O)C1CC(=O)N(c2ccc3c(c2)OCCO3)C1 (stereo not given),-2.5,11.4,-3.8,0.8
Nc1cccnc1Sc1cc(Cl)c(Cl)cc1Cl,15.5,-9.3,3.8,59.5*
Cc1ccc(-c2csc(NC(=O)C3CSC4(C)CCC(=O)N34)n2)cc1 (stereo not given),10.1,7.2,3.1,4.7
COc1ccc(NC(=O)c2ccccc2C)cc1,6.7,-5.4,-0.4,-0.1

# Screens deposited in PubChem by several laboratories.
